Data on five compounds can be found in ChEMBL document CHEMBL1128499, “Bisimidazoacridones and related compounds: new antineoplastic agents with high selectivity against colon tumors” (1995).

What all share (type): functional
Settings in all cases: Homo sapiens

Assay [1] has as its system COLO 205. Description: The concentration of compound required for 50% cell growth inhibition which was expressed in logarithmic form was measured on COLO 205 cell lines of colon cancer. In a few lines:
(§1)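 NCI 60-cell-line screen, sulforhodamine B assay. Cells grown in RPMI 1640 with 5% fetal bovine serum and 2 mM L-glutamine, seeded at 5000 to 40 000 cells/well, and incubated 24 h before drug. Drug exposure lasted 48 h. Cells were then TCA-fixed, stained with 0.4% (w/v) SRB in 1% acetic acid, and the stain solubilized in 10 mM Tris base for absorbance reading. GI50 taken from dose-response curves.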

Assay [2] concerns Malme-3M. Briefly: The concentration of compound required for 50% cell growth inhibition which was expressed in logarithmic form was measured on MALME-3M cell lines of Melanoma. In a few lines: as §1
In assay [3] the test system is HCC 2998. Description: The concentration of compound required for 50% cell growth inhibition which was expressed in logarithmic form was measured on HCC2998 cell lines of colon cancer. In short, it runs like this:
as §1

Assay [4] deals with SK-MEL-2. Briefly: The concentration of compound required for 50% cell growth inhibition which was expressed in logarithmic form was measured on SK-MEL-2 cell lines of Melanoma. In a few lines:
as §1

In assay [5] the test system is HL-60. Briefly: The concentration of compound required for 50% cell growth inhibition which was expressed in logarithmic form was measured on HL-60(TB) cell lines of Leukemia. In a few lines:
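NCI 60-line screen, sulforhodamine B read-out. Lines grown in RPMI 1640 with 5% fetal bovine serum and 2 mM L-glutamine, seeded at 5000–40 000 cells/well and left 24 h before drug. Drug exposure 48 h, then TCA fixation, 0.4% (w/v) SRB staining in 1% acetic acid, solubilization in 10 mM unbuffered Tris base and absorbance reading. GI50 reported as log value.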

Assay [6] deals with MOLT-4. Briefly: The concentration of compound required for 50% cell growth inhibition which was expressed in logarithmic form was measured on MOLT-4 cell lines of Leukemia. In a few lines:
as §1

Assay [7] relates to SK-MEL-28. Briefly: The concentration of compound required for 50% cell growth inhibition which was expressed in logarithmic form was measured on SK-MEL-28 cell lines of Melanoma. In a few lines: as §1
Assay [8] concerns HCT-116. Briefly: The concentration of compound required for 50% cell growth inhibition which was expressed in logarithmic form was measured on […] cell lines of colon cancer. In short, it runs like this: as §1
The subject of assay [9] is RPMI-8226. Briefly: The concentration of compound required for 50% cell growth inhibition which was expressed in logarithmic form was measured on RPMI-8226 cell lines of Leukemia. In short, it runs like this: as §1
Assay [10] relates to K562. Briefly: The concentration of compound required for 50% cell growth inhibition which was expressed in logarithmic form was measured on K-562 cell lines of Leukemia. In short, it runs like this: as §1
Assay [11] deals with UACC-257. Description: The concentration of compound required for 50% cell growth inhibition which was expressed in logarithmic form was measured on UACC-257 cell lines of Melanoma. In short, it runs like this: as §1
Assay [12] deals with CCRF-CEM. Description: The concentration of compound required for 50% cell growth inhibition which was expressed in logarithmic form was measured on CCRF-CEM cell lines of Leukemia. In short, it runs like this: as §1
Assay [13] has as its system SW-620. Briefly: The concentration of compound required for 50% cell growth inhibition which was expressed in logarithmic form was measured on SW-620 cell lines of colon cancer. In a few lines:
as §1

The subject of assay [14] is UACC-62. Briefly: The concentration of compound required for 50% cell growth inhibition which was expressed in logarithmic form was measured on UACC-62 cell lines of Melanoma. In short, it runs like this: as §1
For assay [15], the system named is M14. Briefly: The concentration of compound required for 50% cell growth inhibition which was expressed in logarithmic form was measured on M14 cell lines of Melanoma. In a few lines:
as §1

Assay [16] deals with HCT-15. Description: The concentration of compound required for 50% cell growth inhibition which was expressed in logarithmic form was measured on HCT-15 cell lines of colon cancer. In short, it runs like this:
as §1

Assay [17] deals with KM12. Description: The concentration of compound required for 50% cell growth inhibition which was expressed in logarithmic form was measured on KM12 cell lines of colon cancer. In a few lines:
as §1

Assay [18] deals with SK-MEL-5. Description: The concentration of compound required for 50% cell growth inhibition which was expressed in logarithmic form was measured on SK-MEL-5 cell lines of Melanoma. In short, it runs like this:
as §1

The subject of assay [19] is HT-29. Description: The concentration of compound required for 50% cell growth inhibition which was expressed in logarithmic form was measured on HT-29 cell lines of colon cancer. In a few lines:
as §1

One may read the GI50 as the concentration giving 50% growth inhibition. Take `CN(CCNc1ccc2ncn3c4ccccc4c(=O)c1c23)CCNc1ccc2ncn3c4ccccc4c(=O)c1c23`: the GI50 is 22400 nM in assay [1]; 13200 nM in assay [2]; 25100 nM in assay [3]; 27500 nM in assay [4]; over 100000 nM in [5]; 58900 nM in assay [6]. Besides, the GI50 in [7] is 2820 nM; in assay [8], 2240 nM; in assay [9], 28200 nM; in assay [10] it was 28200 nM; in assay [11] it was 8130 nM; in assay [12] it was 95500 nM. Moreover, the GI50 in assay [13] was 11200 nM; in [14], 21900 nM; in [15], 4070 nM; in assay [16] it was 27500 nM; in assay [17], 2690 nM; in assay [18], 5890 nM. For the same compound, the GI50 in assay [19] was 4370 nM.
`CN(CCCNc1ccc2ncn3c4ccccc4c(=O)c1c23)CCCNc1ccc2ncn3c4ccc(C(C)(C)C)cc4c(=O)c1c23`: the GI50 in assay [1] is 1740 nM; in assay [2], 1740 nM; in assay [3], 1700 nM; in [4] it was 1580 nM; in [5] it was 4790 nM; in assay [6], 3090 nM. Further, the GI50 was 1820 nM in assay [7]; 1230 nM in assay [8]; 2880 nM in assay [9]; 724 nM in assay [10]; 1450 nM in [11]; 6920 nM in assay [12]. In addition, the GI50 in [13] was 1290 nM; in assay [14], 1910 nM; in assay [15] it was 2040 nM; in assay [16], 1780 nM; in [17] it was 1550 nM; in assay [18], 1700 nM. The compound also showed a GI50 in assay [19] of 1580 nM.
Take `CN(CCCN)CCCNc1ccc2ncn3c4ccccc4c(=O)c1c23`: the GI50 in [1] is 1150 nM; in assay [2], 1620 nM; in assay [3], 1350 nM; in [4] it was 1450 nM; in [5] it was 282 nM; in [6] it was 355 nM. For the same compound, the GI50 in assay [7] was 1550 nM; in assay [8] it was 661 nM; in assay [9], 1150 nM; in assay [10] it was 813 nM; in assay [11] it was 1780 nM; in [12], 347 nM. Further, the GI50 in assay [13] is 631 nM; in assay [14] it was 1620 nM; in assay [15], 1780 nM; in assay [16] it was 3470 nM; in assay [17] it was 1070 nM; in assay [18] it was 1550 nM. In assay [19], it took 631 nM to inhibit growth by half (GI50).
As to `CN(CCCNc1ccc2ncn3c4ccccc4c(=O)c1c23)CCCNc1ccc2ncn3c4ccccc4c(=O)c1c23`, the GI50 is 501 nM in assay [1]; 776 nM in assay [2]; 93.3 nM in [3]; 13800 nM in assay [4]; 44.7 nM in assay [5]; under 10 nM in assay [6]. The GI50 in assay [7] is over 100000 nM; in [8] it was under 10 nM; in assay [9], 145 nM; in assay [10], under 10 nM; in assay [11], over 100000 nM; in [12] it was under 10 nM. Besides, the GI50 is under 10 nM in [13]; 8130 nM in [14]; over 100000 nM in assay [15]; 316 nM in [16]; 295 nM in assay [17]; 12900 nM in assay [18]. This compound showed a GI50 in [19] of 16.6 nM.
For the compound `CN(CCCNc1ccc2ncn3c4ccccc4c(=O)c1c23)CCCNc1ccc2nnn3c4ccccc4c(=O)c1c23`, the GI50 was 372 nM in assay [1]; 12000 nM in assay [2]; 51300 nM in [4]; 10200 nM in assay [5]; over 100000 nM in [6]; 44700 nM in assay [7]. Further, the GI50 is under 10 nM in assay [8]; 17800 nM in assay [10]; over 100000 nM in [11]; 5010 nM in [12]; under 10 nM in [13]; 38000 nM in assay [14]. For the same compound, the GI50 was over 100000 nM in [15]; 47.9 nM in assay [16]; 30.9 nM in assay [17]; 17000 nM in assay [18]; under 10 nM in assay [19].
